In brackets after ≈: the same amount, converted by molar mass.
Key:
[1] = Cytotoxicity against human HeLa cells; type: toxicity, cell-based
[2] = Cytotoxicity against African green monkey Vero cells; type: toxicity, cell-based; conditions: chlorocebus sabaeus
[3] = test system: Mycobacterium tuberculosis; experiment: Antimycobacterial activity against Mycobacterium tuberculosis H37Rv assessed as mycobacterial growth inhibition by low oxygen recovery assay; type: functional
Method in brief: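 M. tuberculosis H37Rv under hypoxic conditions, low-oxygen recovery assay (LORA) following Cho et al. Read-out is MIC.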

[4] = test system: Mycobacterium tuberculosis; experiment: Antimycobacterial activity against Mycobacterium tuberculosis H37Rv assessed as mycobacterial growth inhibition by microplate alamar blue assay; type: functional
Method in brief: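 M. tuberculosis H37Rv under normoxic conditions, microplate alamar blue assay (MABA) following Cho et al. Read-out is MIC.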

[5] = biological target: Sodium channel protein type 5 subunit alpha (Homo sapiens, UniProt Q14524); experiment: Inhibition of Nav1.5 (unknown origin)
[6] = biological target: Voltage-gated inwardly rectifying potassium channel KCNH2 (Homo sapiens, UniProt Q12809); experiment: Inhibition of human ERG; type: toxicity
Cardiac Purkinje fiber = experiment: Effect on rabbit Purkinje fiber assessed as change in concentration of maximum upstroke velocity; type: functional, Oryctolagus cuniculus
[7] = biological target: Voltage-dependent L-type calcium channel subunit alpha-1C (Homo sapiens, UniProt Q13936); experiment: Inhibition of human Cav1.2
[8] = test system: Mycobacterium tuberculosis; experiment: Antimycobacterial activity against drug-sensitive Mycobacterium tuberculosis assessed as mycobacterial growth inhibition; type: functional
[9] = test system: Mycolicibacterium peregrinum; experiment: Antimycobacterial activity against Mycobacterium peregrinum ATCC700686 assessed as mycobacterial growth inhibition; type: functional
[10] = test system: Mycolicibacterium smegmatis; experiment: Antimycobacterial activity against Mycobacterium smegmatis ATCC19420 assessed as mycobacterial growth inhibition; type: functional
[11] = test system: Mycolicibacterium smegmatis; experiment: Antimycobacterial activity against Mycobacterium smegmatis ATCC700084 assessed as mycobacterial growth inhibition; type: functional

Voltage-gated inwardly rectifying potassium channel KCNH2, sequence (Q12809 whole entry): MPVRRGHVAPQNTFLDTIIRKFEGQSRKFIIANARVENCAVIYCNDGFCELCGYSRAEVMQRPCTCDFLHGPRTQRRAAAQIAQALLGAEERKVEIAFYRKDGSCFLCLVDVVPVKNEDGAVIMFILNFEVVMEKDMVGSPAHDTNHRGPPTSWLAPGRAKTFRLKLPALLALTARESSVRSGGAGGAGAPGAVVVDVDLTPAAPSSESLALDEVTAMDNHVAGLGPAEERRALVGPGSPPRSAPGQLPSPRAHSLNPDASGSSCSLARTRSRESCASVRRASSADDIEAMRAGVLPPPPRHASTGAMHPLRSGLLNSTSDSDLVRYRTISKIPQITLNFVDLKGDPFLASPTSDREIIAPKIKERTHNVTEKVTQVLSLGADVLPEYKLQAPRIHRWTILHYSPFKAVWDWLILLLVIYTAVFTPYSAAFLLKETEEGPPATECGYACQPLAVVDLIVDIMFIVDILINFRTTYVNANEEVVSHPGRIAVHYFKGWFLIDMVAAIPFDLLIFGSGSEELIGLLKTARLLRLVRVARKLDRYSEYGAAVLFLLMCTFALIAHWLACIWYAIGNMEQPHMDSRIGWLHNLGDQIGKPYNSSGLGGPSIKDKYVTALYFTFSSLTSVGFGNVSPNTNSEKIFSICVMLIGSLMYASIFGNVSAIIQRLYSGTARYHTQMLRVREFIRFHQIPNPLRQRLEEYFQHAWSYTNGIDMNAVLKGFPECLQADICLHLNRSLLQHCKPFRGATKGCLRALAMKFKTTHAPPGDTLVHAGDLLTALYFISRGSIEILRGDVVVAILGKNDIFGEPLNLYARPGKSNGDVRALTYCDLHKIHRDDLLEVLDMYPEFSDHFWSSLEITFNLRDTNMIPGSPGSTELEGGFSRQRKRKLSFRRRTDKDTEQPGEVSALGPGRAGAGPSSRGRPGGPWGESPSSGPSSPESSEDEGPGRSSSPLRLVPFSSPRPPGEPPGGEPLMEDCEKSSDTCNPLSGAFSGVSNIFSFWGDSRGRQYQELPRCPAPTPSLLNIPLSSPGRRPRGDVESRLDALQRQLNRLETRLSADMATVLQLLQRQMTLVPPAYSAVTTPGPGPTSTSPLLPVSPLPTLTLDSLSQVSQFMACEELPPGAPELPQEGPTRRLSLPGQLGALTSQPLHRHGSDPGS
Voltage-dependent L-type calcium channel subunit alpha-1C, sequence (Q13936 whole entry): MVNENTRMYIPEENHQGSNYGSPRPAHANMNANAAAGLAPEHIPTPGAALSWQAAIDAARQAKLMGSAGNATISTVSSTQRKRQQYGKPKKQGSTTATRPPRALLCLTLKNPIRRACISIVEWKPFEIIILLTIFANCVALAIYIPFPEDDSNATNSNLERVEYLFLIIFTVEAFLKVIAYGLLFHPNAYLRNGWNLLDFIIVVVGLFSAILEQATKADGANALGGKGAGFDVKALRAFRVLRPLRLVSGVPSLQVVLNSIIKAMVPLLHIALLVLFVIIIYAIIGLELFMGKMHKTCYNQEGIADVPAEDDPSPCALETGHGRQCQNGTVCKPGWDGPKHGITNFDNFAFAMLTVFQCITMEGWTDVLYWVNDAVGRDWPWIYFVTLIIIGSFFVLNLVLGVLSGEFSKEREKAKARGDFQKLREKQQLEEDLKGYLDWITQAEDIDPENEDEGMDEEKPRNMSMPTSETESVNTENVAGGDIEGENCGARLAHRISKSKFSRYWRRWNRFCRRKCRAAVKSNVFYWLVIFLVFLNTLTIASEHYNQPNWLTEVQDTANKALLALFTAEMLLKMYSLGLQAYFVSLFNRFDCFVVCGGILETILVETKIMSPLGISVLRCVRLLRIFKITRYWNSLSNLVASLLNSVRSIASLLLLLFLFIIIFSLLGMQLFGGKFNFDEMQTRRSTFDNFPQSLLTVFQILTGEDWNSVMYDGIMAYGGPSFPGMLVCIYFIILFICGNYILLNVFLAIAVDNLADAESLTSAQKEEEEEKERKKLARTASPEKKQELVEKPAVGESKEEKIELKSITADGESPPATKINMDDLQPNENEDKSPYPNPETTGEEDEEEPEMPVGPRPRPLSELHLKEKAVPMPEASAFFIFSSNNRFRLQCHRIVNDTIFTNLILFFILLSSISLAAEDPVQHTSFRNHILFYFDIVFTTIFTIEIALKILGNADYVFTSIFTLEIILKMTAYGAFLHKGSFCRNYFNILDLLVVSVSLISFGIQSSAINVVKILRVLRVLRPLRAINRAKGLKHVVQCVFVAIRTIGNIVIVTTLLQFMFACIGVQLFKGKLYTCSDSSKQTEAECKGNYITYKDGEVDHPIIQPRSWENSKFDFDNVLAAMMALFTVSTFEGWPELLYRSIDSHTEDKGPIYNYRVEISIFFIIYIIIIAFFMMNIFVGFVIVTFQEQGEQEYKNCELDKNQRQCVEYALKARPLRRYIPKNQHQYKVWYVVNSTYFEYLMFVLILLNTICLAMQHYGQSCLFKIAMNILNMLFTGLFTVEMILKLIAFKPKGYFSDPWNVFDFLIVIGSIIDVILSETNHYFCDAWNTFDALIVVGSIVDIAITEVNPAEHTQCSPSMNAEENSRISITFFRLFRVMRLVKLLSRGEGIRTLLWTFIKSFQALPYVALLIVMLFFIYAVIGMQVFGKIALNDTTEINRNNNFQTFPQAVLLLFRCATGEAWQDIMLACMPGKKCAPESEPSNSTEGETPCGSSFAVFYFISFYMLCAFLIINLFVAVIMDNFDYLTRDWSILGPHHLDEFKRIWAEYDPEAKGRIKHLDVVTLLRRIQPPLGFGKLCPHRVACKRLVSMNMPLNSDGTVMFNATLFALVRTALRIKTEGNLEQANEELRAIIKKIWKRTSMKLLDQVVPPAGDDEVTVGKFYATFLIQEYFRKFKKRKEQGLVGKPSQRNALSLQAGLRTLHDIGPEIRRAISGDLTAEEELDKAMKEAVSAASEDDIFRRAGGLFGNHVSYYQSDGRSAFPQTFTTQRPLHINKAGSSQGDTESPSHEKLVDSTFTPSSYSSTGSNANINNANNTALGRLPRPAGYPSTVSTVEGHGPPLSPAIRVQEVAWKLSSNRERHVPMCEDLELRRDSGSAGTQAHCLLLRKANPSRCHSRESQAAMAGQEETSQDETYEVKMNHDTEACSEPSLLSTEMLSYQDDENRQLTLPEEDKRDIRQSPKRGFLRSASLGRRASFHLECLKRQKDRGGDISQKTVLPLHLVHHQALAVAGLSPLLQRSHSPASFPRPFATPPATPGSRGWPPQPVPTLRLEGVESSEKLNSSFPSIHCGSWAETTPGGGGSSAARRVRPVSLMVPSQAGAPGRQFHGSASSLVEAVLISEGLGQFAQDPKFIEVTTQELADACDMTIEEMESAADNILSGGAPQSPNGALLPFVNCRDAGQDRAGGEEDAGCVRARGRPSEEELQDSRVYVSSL

Structure (SMILES)	CC50 [1] [µg/mL]	CC50 [2] [µg/mL]	MIC [3] [µg/mL]	MIC [4] [µg/mL]	further results
COc1nc(-c2ccccc2Cl)ccc1[C@@H](c1ccccc1)[C@@](O)(CCN(C)C)c1cccc2ccccc12	> 64	> 50	3.03 (≈ 5.64 µM)	1.17 (≈ 2.18 µM)	–
CNCC[C@@](O)(c1cccc2ccccc12)[C@H](c1ccccc1)c1ccc(-c2ccc(Cl)cc2)nc1OC	–	–	–	–	IC50 [5]: > 10 µM; IC50 [6]: 1.89 µM; Activity (Cardiac Purkinje fiber): >3 µM; IC50 [7]: > 3 µM
COc1nc(-c2ccc(Cl)c(F)c2)ccc1[C@@H](c1ccccc1)[C@@](O)(CCN(C)C)c1cccc2ccccc12	> 64	> 50	0.52 (≈ 0.937 µM)	0.19 (≈ 0.342 µM)	–
COc1nc(-c2ccncc2)ccc1[C@@H](c1ccccc1)[C@@](O)(CCN(C)C)c1cccc2ccccc12	9.6 (≈ 19.1 µM)	> 50	–	0.7 (≈ 1.39 µM)	–
COc1nc(-c2cccc(Cl)c2)ccc1[C@@H](c1ccccc1)[C@@](O)(CCN(C)C)c1cccc2ccccc12	–	> 50	1.36 (≈ 2.53 µM)	2.73 (≈ 5.08 µM)	–
COc1ncc(-c2ccccc2)cc1[C@@H](c1ccccc1)[C@@](O)(CCN(C)C)c1cc(F)ccc1F	–	> 50	0.7 (≈ 1.43 µM)	0.7 (≈ 1.43 µM)	–
COc1nc(-c2cnsc2)ccc1[C@@H](c1ccccc1)[C@@](O)(CCN(C)C)c1cccc2ccccc12	28.8 (≈ 56.5 µM)	26.3 (≈ 51.6 µM)	3.9 (≈ 7.65 µM)	1.9 (≈ 3.73 µM)	–
COc1ncc(-c2ccccc2)cc1[C@@H](c1ccccc1)[C@@](O)(CCN(C)C)c1cc(F)cc(F)c1	28.8 (≈ 58.9 µM)	> 50	0.4 (≈ 0.819 µM)	0.7 (≈ 1.43 µM)	–
COc1nc(-c2ccc(C(F)(F)F)cc2)ccc1[C@@H](c1ccccc1)[C@@](O)(CCN(C)C)c1cccc2ccccc12	> 64	> 50	0.63 (≈ 1.1 µM)	0.96 (≈ 1.68 µM)	–
COc1nc(-c2ccc(Br)cc2)ccc1[C@@H](c1ccccc1)[C@@](O)(CCN(C)C)c1cccc2ccccc12	> 64	> 50	0.22 (≈ 0.378 µM)	0.22 (≈ 0.378 µM)	–
NC[C@H]1O[C@H](O[C@H]2[C@H](O)[C@@H](O[C@H]3O[C@H](CO)[C@@H](O)[C@H](N)[C@H]3O)[C@H](N)C[C@@H]2N)[C@H](O)[C@@H](O)[C@@H]1O [KANAMYCIN]	–	–	–	–	MIC50 [8]: 1.22 µg/mL (≈ 2.52 µM); MIC90 [8]: 1.91 µg/mL (≈ 3.94 µM)
COc1nc(C2CCCCC2)ccc1[C@@H](c1ccccc1)[C@@](O)(CCN(C)C)c1cccc2ccccc12	57.7 (≈ 113 µM)	32.3 (≈ 63.5 µM)	1.8 (≈ 3.54 µM)	–	–
COc1nc(-c2ccccc2F)ccc1[C@@H](c1ccccc1)[C@@](O)(CCN(C)C)c1cccc2ccccc12	–	> 50	0.57 (≈ 1.09 µM)	1.41 (≈ 2.71 µM)	–
CO[C@H]1/C=C/O[C@@]2(C)Oc3c(C)c(O)c4c(O)c(c(/C=N/N5CCN(C)CC5)c(O)c4c3C2=O)NC(=O)/C(C)=C\C=C\[C@H](C)[C@H](O)[C@@H](C)[C@@H](O)[C@@H](C)[C@H](OC(C)=O)[C@@H]1C [RIFAMPIN]	–	–	–	–	MIC50 [8]: 0.035 µg/mL (≈ 0.0425 µM); MIC90 [8]: 0.057 µg/mL (≈ 0.0693 µM)
COc1ncc(-c2ccccc2)cc1[C@@H](c1ccccc1)[C@@](O)(CCN(C)C)c1cccc2ccccc12	30.4 (≈ 60.5 µM)	> 50	0.7 (≈ 1.39 µM)	1.1 (≈ 2.19 µM)	MIC [9]: 0.0625 µg/mL (≈ 0.124 µM); MIC [10]: 0.0312 µg/mL (≈ 0.0622 µM); MIC [11]: 0.0625 µg/mL (≈ 0.124 µM)
COc1nc(-c2ccsc2)ccc1[C@@H](c1ccccc1)[C@@](O)(CCN(C)C)c1cccc2ccccc12	> 64	24.4 (≈ 48 µM)	–	–	–
COc1nc(-c2cccc(F)c2)ccc1[C@@H](c1ccccc1)[C@@](O)(CCN(C)C)c1cccc2ccccc12	62.8 (≈ 121 µM)	> 50	1.18 (≈ 2.27 µM)	0.48 (≈ 0.922 µM)	–
CNCC[C@@](O)(c1cccc2ccccc12)[C@H](c1ccccc1)c1cc2cc(Br)ccc2nc1OC	–	–	–	–	IC50 [5]: > 10 µM; IC50 [6]: 1.73 µM; Activity (Cardiac Purkinje fiber): 0.3 µM; IC50 [7]: 0.75 µM
COc1nc(C2CCOCC2)ccc1[C@@H](c1ccccc1)[C@@](O)(CCN(C)C)c1cccc2ccccc12	22.5 (≈ 44.1 µM)	> 50	2.7 (≈ 5.29 µM)	1.3 (≈ 2.55 µM)	–
COc1nc(-c2ccc(OC(F)(F)F)cc2)ccc1[C@@H](c1ccccc1)[C@@](O)(CCN(C)C)c1cccc2ccccc12	> 64	> 50	0.61 (≈ 1.04 µM)	0.03 (≈ 0.0511 µM)	–
COc1nc(-c2ccc(F)cc2)ccc1[C@@H](c1ccccc1)[C@@](O)(CCN(C)C)c1cccc2ccccc12	> 64	> 50	0.71 (≈ 1.36 µM)	0.34 (≈ 0.653 µM)	–
COc1nc(-c2ccc(C#N)cc2)ccc1[C@@H](c1ccccc1)[C@@](O)(CCN(C)C)c1cccc2ccccc12	> 64	> 50	0.77 (≈ 1.46 µM)	0.44 (≈ 0.834 µM)	–
COc1nc(-c2ccccc2)ccc1[C@@H](c1ccccc1)[C@@](O)(CCN(C)C)c1cccc2ccccc12	–	–	–	–	MIC [9]: 0.5 µg/mL (≈ 0.995 µM); MIC [10]: 1 µg/mL (≈ 1.99 µM); MIC [11]: 1 µg/mL (≈ 1.99 µM)
COc1ncc(-c2ccccc2)cc1[C@@H](c1ccccc1)[C@@](O)(CCN(C)C)c1ccccc1	11.9 (≈ 26.3 µM)	> 50	1.2 (≈ 2.65 µM)	1.5 (≈ 3.31 µM)	–
COc1ncc(-c2ccccc2)cc1[C@@H](c1ccccc1)[C@@](O)(CCN(C)C)c1cccc(F)c1F	28.1 (≈ 57.5 µM)	> 50	0.5 (≈ 1.02 µM)	0.6 (≈ 1.23 µM)	–
COc1nc(C(C)(C)C)ccc1[C@@H](c1ccccc1)[C@@](O)(CCN(C)C)c1cccc2ccccc12	> 64	27.6 (≈ 57.2 µM)	2.7 (≈ 5.59 µM)	1.3 (≈ 2.69 µM)	–
NNC(=O)c1ccncc1 [ISONIAZID]	–	–	–	–	MIC50 [8]: 0.024 µg/mL (≈ 0.175 µM); MIC90 [8]: 0.032 µg/mL (≈ 0.233 µM)
COc1ccc(-c2ccc([C@@H](c3ccccc3)[C@@](O)(CCN(C)C)c3cccc4ccccc34)c(OC)n2)cc1	> 64	> 50	0.19 (≈ 0.357 µM)	0.33 (≈ 0.62 µM)	–
